Source: ChEMBL document CHEMBL1149716, “Synthesis and antidiabetic activity of 2,5-disubstituted-3-imidazol-2-yl-pyrrolo[2,3-b]pyridines and thieno[2,3-b]pyridines” (2007)
The source made the active and inactive calls. The rule behind the calls is not given here.

Tests used:
[1] = Insulinotropic activity in rat RIN5F cells assessed as glucose dependent insulin secretion per ug of total protein at 0.1 uM; format: functional
Method in brief: (§1)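 RIN5F cells seeded at 0.2×10^6 per well and grown overnight to 80% confluence. Preincubated 40 min in Krebs-Ringer Hepes buffer (1.1 mM glucose, 0.5% BSA, pH 7.4). Then exposed 30 min at 37 °C to compound with 16.7 mM glucose. Supernatant insulin by rat insulin ELISA, normalized to total protein (pg/μg/h). n = 3, mean ± SD.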

[2] = Insulinotropic activity in rat RIN5F cells assessed as insulin secretion per ug of total protein at 1 uM; format: functional
Method in brief: (§2)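 RIN5F cells seeded at 0.2×10^6 per well, grown overnight to 80% confluence, then preincubated 40 min in Krebs-Ringer Hepes buffer (1.1 mM glucose, 0.5% BSA, pH 7.4). Incubated 30 min at 37 °C with compound in the absence of glucose (0 mM). Secreted insulin by rat insulin ELISA, normalized to total protein (pg/μg/h). n = 3, mean ± SD.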

[3] = Insulinotropic activity in rat RIN5F cells assessed as insulin secretion per ug of total protein at 0.1 uM; format: functional; method in brief: as §2
[4] = Insulinotropic activity in rat RIN5F cells assessed as insulin secretion per ug of total protein at 10 uM; format: functional; method in brief: as §2
[5] = Insulinotropic activity in rat RIN5F cells assessed as glucose dependent insulin secretion per ug of total protein at 10 uM; format: functional; method in brief: as §1
[6] = Insulinotropic activity in rat RIN5F cells assessed as glucose dependent insulin secretion per ug of total protein at 1 uM; format: functional; method in brief: as §1
[7] = test system: Mus musculus; assay: Antidiabetic activity in overnight fasted C57BL/6J mouse assessed as reduction in serum glucose level at 1 uM to 100 uM, ip after 120 mins; format: functional, organism-based
Method in brief: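 Male C57BL/6J mice (8–12 weeks, 25–30 g), n = 6 per group, fasted overnight. Single ip dose of 1, 10 or 100 μM/kg/10 mL in saline (saline vehicle control). Retro-orbital blood under light ether at 0, 30, 60 and 120 min. Serum glucose by GOD/POD method, duplicate samples. Baseline-corrected curves and 0–120 min AUC; mean ± SEM.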

[8] = test system: Mus musculus; assay: Antidiabetic activity in ip dosed overnight fasted C57BL/6J mouse assessed as serum insulin level by ELISA; format: functional, organism-based
Method in brief: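 Male C57BL/6J mice (8–12 weeks, 25–30 g), randomized into groups of n = 6 by fed glucose and fasted overnight. Single ip dose of 1, 10 or 100 μM/kg/10 mL, suspended in normal saline (saline vehicle control). Retro-orbital blood taken under light ether at 30 min. Serum stored at -70 °C, then assayed by rat/mouse insulin ELISA. Mean ± SEM.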

[9] = test system: Mus musculus; assay: Antidiabetic activity in overnight fasted C57BL/6J mouse assessed as reduction in serum glucose level at 1 uM to 100 uM, ip after 30 mins; format: functional, organism-based
Method in brief: (§3)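 Male C57BL/6J mice (8–12 weeks, 25–30 g, bred in-house) randomized into groups (n = 6) by fed glucose, fasted overnight with water ad libitum. Compounds suspended in normal saline given ip at 1, 10 and 100 μM/kg/10 mL right after 0 min bleed. Retro-orbital blood under light ether at 0, 30, 60, 120 min; serum glucose by GOD/POD method, duplicate samples; mean ± SEM.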

[10] = test system: Mus musculus; assay: Antidiabetic activity in overnight fasted C57BL/6J mouse assessed as reduction in serum glucose level at 1 uM to 100 uM, ip after 60 mins; format: functional, organism-based; method in brief: as §3

SMILES	Activity [1]	Activity [5]	Activity [6]	further results
CCCCNC(=O)NS(=O)(=O)c1ccc(C)cc1 [TOLBUTAMIDE]	20 pg/h	35.2 pg/h		Activity [2]: 20.7 pg/h; Activity [3]: 19.7 pg/h; Activity [4]: 34.4 pg/h
c1cnc2[nH]cc(C3=NCCN3)c2c1	12.1 pg/h	28 pg/h	14.1 pg/µg/h	
CCc1sc2ncccc2c1C1=NCCN1	13 pg/h	29.1 pg/h	15.5 pg/µg/h	
CCc1sc2ncc(Cl)cc2c1C1=NCCN1	18.5 pg/h	39.8 pg/h	26.5 pg/µg/h	
Cc1sc2ncc(Cl)cc2c1C1=NCCN1	19.2 pg/h	41.5 pg/h	27.5 pg/µg/h	Activity [7]: Active; Activity [8]: Dose-dependent effect
Cc1[nH]c2ccc(Cl)cc2c1C1=NCCN1	16.3 pg/h	36.5 pg/h	22.4 pg/µg/h	Activity [9]: Active; Activity [10]: Active
CCc1[nH]c2ncccc2c1C1=NCCN1	13.3 pg/h	29.1 pg/h	16.4 pg/µg/h	
c1ccc(Cc2sc3ncccc3c2C2=NCCN2)cc1	14.4 pg/h	31.6 pg/h	18.8 pg/µg/h	
c1cnc2scc(C3=NCCN3)c2c1	12.2 pg/h	28.2 pg/h	14.2 pg/µg/h	
c1cnc2[nH]c(C3CCCCC3)c(C3=NCCN3)c2c1	12.4 pg/h	28 pg/h	14.3 pg/µg/h	
Clc1cnc2sc(Cc3ccccc3)c(C3=NCCN3)c2c1	13.9 pg/h	31.9 pg/h	18.2 pg/µg/h	
Clc1cnc2[nH]cc(C3=NCCN3)c2c1	12.4 pg/h	29.6 pg/h	15.2 pg/µg/h	
CCc1[nH]c2ncc(Cl)cc2c1C1=NCCN1	18.9 pg/h	39.9 pg/h	26.1 pg/µg/h	
c1ccc(-c2sc3ncccc3c2C2=NCCN2)cc1	14.7 pg/h	31.9 pg/h	18 pg/µg/h	
Clc1cnc2[nH]c(-c3ccccc3)c(C3=NCCN3)c2c1	18.2 pg/h	39.2 pg/h	25.5 pg/µg/h	
Clc1cnc2[nH]c(Cc3ccccc3)c(C3=NCCN3)c2c1	14.4 pg/h	31.9 pg/h	18.3 pg/µg/h	
Clc1cnc2[nH]c(C3CCCCC3)c(C3=NCCN3)c2c1	12.6 pg/h	28.9 pg/h	15 pg/µg/h	
Clc1cnc2sc(-c3ccccc3)c(C3=NCCN3)c2c1	18 pg/h	39 pg/h	25.4 pg/µg/h	
Clc1cnc2sc(C3CCCCC3)c(C3=NCCN3)c2c1	12.9 pg/h	28.7 pg/h	15.1 pg/µg/h	
Clc1cnc2scc(C3=NCCN3)c2c1	12.6 pg/h	29 pg/h	15 pg/µg/h	
Cc1[nH]c2ncc(Cl)cc2c1C1=NCCN1	19.3 pg/h	41.7 pg/h	27.7 pg/µg/h	Activity [7]: Active; Activity [8]: Dose-dependent effect
Cc1[nH]c2ncccc2c1C1=NCCN1	14.9 pg/h	32.4 pg/h	18 pg/µg/h	
Cc1sc2ncccc2c1C1=NCCN1	14.5 pg/h	31.8 pg/h	18.9 pg/µg/h	
c1cnc2sc(C3CCCCC3)c(C3=NCCN3)c2c1	12.6 pg/h	28.1 pg/h	14.7 pg/µg/h	
c1ccc(Cc2[nH]c3ncccc3c2C2=NCCN2)cc1	14.8 pg/h	32.6 pg/h	18.2 pg/µg/h	
c1ccc(-c2[nH]c3ncccc3c2C2=NCCN2)cc1	14.1 pg/h	32.5 pg/h	18.1 pg/µg/h	
